# Laboratory results from PubChem BioAssay AID2237 (Johns Hopkins Ion Channel Center, 2010).
# The whole screen tested about 310,000 compounds, of which about 1,500 (0.48%) were called active.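 How the source made its calls: active means B-score above 5 SD of library B-scores, and initial fluorescence ratio not above library mean plus 5 SD; inactive means the rest.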 Many of the other results were omitted from the sample, so actives are more common in it than they were.
# Target: Short transient receptor potential channel 4 (Mus musculus) (UniProt Q9QUQ5)
# Sequence (Q9QUQ5 whole entry, looked up): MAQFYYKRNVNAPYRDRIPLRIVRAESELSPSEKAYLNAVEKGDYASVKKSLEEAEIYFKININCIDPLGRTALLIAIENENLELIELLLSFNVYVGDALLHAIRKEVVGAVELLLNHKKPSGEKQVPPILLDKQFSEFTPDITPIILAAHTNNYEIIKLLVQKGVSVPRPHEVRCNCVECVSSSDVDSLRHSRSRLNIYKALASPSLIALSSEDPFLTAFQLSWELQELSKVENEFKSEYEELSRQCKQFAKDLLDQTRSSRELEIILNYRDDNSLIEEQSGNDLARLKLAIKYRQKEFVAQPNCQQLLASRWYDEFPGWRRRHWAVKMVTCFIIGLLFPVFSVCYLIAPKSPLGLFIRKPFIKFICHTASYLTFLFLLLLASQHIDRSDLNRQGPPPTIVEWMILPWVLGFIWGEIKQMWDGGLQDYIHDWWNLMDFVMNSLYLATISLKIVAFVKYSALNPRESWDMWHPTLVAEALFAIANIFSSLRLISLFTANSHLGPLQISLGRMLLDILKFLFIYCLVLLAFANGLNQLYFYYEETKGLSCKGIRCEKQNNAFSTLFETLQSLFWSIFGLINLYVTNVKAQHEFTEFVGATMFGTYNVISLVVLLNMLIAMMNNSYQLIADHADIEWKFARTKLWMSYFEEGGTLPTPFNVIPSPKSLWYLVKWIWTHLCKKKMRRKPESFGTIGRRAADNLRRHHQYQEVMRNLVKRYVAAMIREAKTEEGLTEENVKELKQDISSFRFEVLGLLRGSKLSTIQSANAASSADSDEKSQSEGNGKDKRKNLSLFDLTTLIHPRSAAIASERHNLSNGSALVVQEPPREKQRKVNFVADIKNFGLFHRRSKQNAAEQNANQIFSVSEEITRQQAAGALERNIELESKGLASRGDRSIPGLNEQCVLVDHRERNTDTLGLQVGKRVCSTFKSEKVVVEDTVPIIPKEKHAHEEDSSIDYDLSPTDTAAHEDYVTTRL
# Assay: activators of mouse TRPC4 channel, primary screen, Fluo4 calcium, HEK293 TRPC4beta/mu-opioid cells (AID 2237);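 on B-score: positive B-score marks a calcium rise read as TRPC4 activation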
# Details: Fluo4 calcium fluorescence, at 10 µM; hits give high values
# In short: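 system = HEK293 cells stably co-expressing mouse TRPC4beta and mu-opioid receptor | schedule = Fluo4 dye loading 45 min at room temperature, 110 s recording | measure = B-scored integrated calcium fluorescence ratio | signal = Fluo4 calcium-sensitive dye fluorescence, kinetic, 1 Hz baseline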
row,SMILES,B-score
1,O=C(CC(c1ccccc1)c1ccccc1)NCC(O)c1ccc([N+](=O)[O-])cc1 (stereo not given),inactive
2,CC1CCN(C(=O)C2CCN(S(=O)(=O)N3CCC4(CC3)OCCO4)CC2)CC1,inactive
3,CC1=C/C(=N\OS(=O)(=O)c2ccccc2)C=CC1=O,inactive
4,COC(=O)C1=C(C)N(C)C(=S)NC1c1ccccc1 (stereo not given),inactive
5,CCc1noc(C)c1C(=O)NNC(=O)c1ccc(F)cc1,inactive
6,COc1ccc(Cl)cc1NC(=O)CNc1ccccc1F,inactive
7,COc1ccc(NC(=O)CN(C)C(=O)c2ccc(COc3ccccc3)o2)cc1,inactive
8,Clc1ccc(COn2c(-c3ccc(Cl)cc3Cl)nc3ncccc32)cc1,80 (active)
9,COc1ccccc1CCNS(=O)(=O)c1cc2c3c(c1)C(C)C(=O)N3CCC2 (stereo not given),inactive
10,Cc1cc(C)cc(C(=O)N(CCc2ccccc2)C2=CC3CCC(C2)N3C)c1 (stereo not given),75 (active)
11,CCOc1ccc(C(=O)NC2CCN(S(=O)(=O)CC)CC2)cc1,inactive
12,COC(=O)C1CCN(C(=O)NC2CC(=O)N(c3ccc4c(c3)OCCO4)C2)CC1 (stereo not given),inactive
13,CCCC(=O)NC(C)C(c1cccs1)N1CCN(c2ccccc2)CC1 (stereo not given),87 (active)
14,COc1ccc(Cl)cc1NC(=O)[C@@H]1CCCN1C(=O)c1cccs1,inactive
15,COC(=O)c1cc(S(=O)(=O)NC2CCN(Cc3ccccc3)CC2)cn1C,inactive
16,CCOC(=O)c1cc(C#N)c(N2CCCCC2)nc1-c1ccccc1,inactive
17,O=S(=O)(Oc1ccccc1C(=S)N1CCOCC1)c1ccc(Cl)cc1,inactive
18,CC(=O)Nc1nc2ccccc2n1Cc1ccc(C)cc1,inactive
19,CCC(=O)Nc1nnc(S(=O)(=O)N(CC(C)C)c2ccccc2)s1,inactive
20,Cc1ccc(CCN2CC(C(=O)NCCc3ccccc3)CC2=O)cc1 (stereo not given),inactive
21,O=C(NCc1ccccc1)C1=C[C@@H](c2ccc(C(F)(F)F)cc2)C[C@@H](OCc2ccc(CO)cc2)O1,inactive
22,Cc1cc(C)c(C(=O)CSc2nc(C)cc(=O)[nH]2)c(C)c1,inactive

row,SMILES,B-score
1,COc1ccc(-c2nc(CS(=O)(=O)CC(=O)NCc3cccc(Br)c3)c(C)o2)cc1,inactive
2,CCOC(=O)c1ccc(NC(=O)c2c(NCc3ccccc3)[nH]c(=O)[nH]c2=O)cc1,inactive
3,COc1cc(OC)c(-n2cc(-c3ccc(Cl)cc3)[nH]c2=O)cc1Cl,63 (active)
4,CCN(CC(=O)Nc1ccc(S(=O)(=O)N2CCCC2)cc1)CC(=O)Nc1cccc(OC)c1,inactive
5,O=C(c1c(F)cccc1Cl)N1CCN(c2ccccn2)CC1,inactive
6,CC(CN1CCCCC1)c1ccccc1 (stereo not given),inactive
7,O=C(CNC(=O)COc1ccccc1)NCCc1ccccn1,inactive
8,Cc1ccc(OCC(=O)NC(C)c2ccccc2)cc1C (stereo not given),inactive
9,Cc1ccc(CNC(=O)Cc2cn(C)c3ccccc23)cc1,inactive
10,COc1cc(C(=O)N(C)Cc2cccc(OC)c2OC)ccc1OCC(=O)Nc1cccc(C(F)(F)F)c1,inactive
11,COc1ccccc1N(CC(=O)N1CCCCC1)S(=O)(=O)c1ccccc1,56 (active)
12,CCC(C)(C)NC(=O)C(c1ccc(O)cc1)N(Cc1ccco1)C(=O)CCC(=O)Nc1ccccn1 (stereo not given),inactive
13,COc1ccc(-c2cc(=O)oc3cc(OC(C)C(=O)NCC4CCC(C(=O)O)CC4)ccc23)cc1 (stereo not given),inactive
14,O=C(COc1cc(Cl)c(Cl)cc1Cl)NCCc1ccccn1,85 (active)
15,CC(C)Sc1ncnc2c1cnn2-c1ccccc1,inactive
16,CCN(c1ccccc1)S(=O)(=O)c1ccc2[nH]c(=O)[nH]c2c1,inactive
17,COc1cc(OC)cc(C(=O)N[C@H](C(=O)OCC(=O)NC(C)c2ccccc2)C(C)C)c1 (stereo not given in full),64 (active)
18,O=S(=O)(NCCc1csc(-c2ccccc2)n1)c1cccnc1,102 (active)
19,CC1(C)CC(N2CCN(C(c3ccccc3)c3ccccc3)CC2)=CC(=[N+]2CCCCC2)C1,inactive
20,OC(CNCCc1ccc(Cl)cc1Cl)COc1ccccc1 (stereo not given),44 (active)
21,CC(C)Oc1c(Br)cc(Br)cc1/C=N/NC(N)=S,inactive
22,COc1cccc(CNc2nc(C(F)(F)F)nc3ccccc23)c1,inactive

row,SMILES,B-score
1,Cc1ccc(NC(=O)c2csc3c2CCCC3)cc1,inactive
2,Cc1cc(-c2ccc(C)c(S(=O)(=O)NCCCN(Cc3ccccc3)C(C)C)c2)on1,127 (active)
3,CC(=O)N1CCN(CC(c2ccccc2)c2ccccc2)CC1,inactive
4,CCCn1nc(C(=O)N2CCCc3ccccc32)c2ccccc2c1=O,inactive
5,Cc1[nH]c2ccccc2c1-c1ccc(Cl)nn1,inactive
6,Cc1ccc(CNC(=O)c2c(-c3ccccc3)noc2C)cc1,inactive
7,O=c1c2cc(Br)ccc2nc(-c2cccc(Cl)c2)n1O,121 (active)
8,COc1ccc(Br)cc1CN(C)CC(=O)Nc1cc([N+](=O)[O-])ccc1OC,inactive
9,CN1CCN(NC(=O)Nc2ccc(Br)cc2)CC1,inactive
10,COc1cc(OC)c(-n2c(C)cc(C=O)c2C)cc1Cl,inactive
11,CCOc1ccc(CN2CCNC(=O)C2CC(=O)NCCCC2CCCC2)cc1 (stereo not given),inactive
12,c1ccc(C2CCC(N3CCC(N4CCCCC4)CC3)CC2)cc1 (stereo not given),123 (active)
13,CC1CCN(CC(=O)Nc2nccs2)CC1,inactive
14,CCCn1c(CCNc2nc(-c3ccc(OC)cc3)cs2)nc2ccccc21,inactive
15,O=C(NCc1ccccc1)C1=C[C@@H](c2ccccc2)C[C@@H](OCCCCO)O1,inactive
16,O=S(=O)(c1ccccc1)N1CCC(c2ccccc2)CC1,inactive
17,CCCOc1ccc(Cc2c(O)nc(N)[nH]c2=O)cc1C,inactive
18,CCCOC1CCCN(Cc2cn(C)nc2-c2ccccc2F)C1 (stereo not given),inactive
19,CC12CCC(C(=O)N(NC(=O)c3ccccc3O)C1=O)C2(C)C (stereo not given),inactive
20,CC(c1cccnc1)N(CCN(C)C)C(=O)Nc1ccc(Cl)c(Cl)c1 (stereo not given),62 (active)
21,COc1cc(CO)ccc1OCC(=O)Nc1cccc2ccccc12,inactive
